MrgX1 agonist: human MrgX1 receptor agonism, primary screen; MrgX1-HEK293 cells, Fluo-4 calcium fluorescence, agonist mode; active compounds read high; B-score at 10 µM; 0.44% of 310,000 active;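 active = calcium response B-score plate-corrected fluorescence ratio at least 3 library SD, with starting fluorescence B-score inside 5 SD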
Target sequence (Q96LB2 whole entry, looked up): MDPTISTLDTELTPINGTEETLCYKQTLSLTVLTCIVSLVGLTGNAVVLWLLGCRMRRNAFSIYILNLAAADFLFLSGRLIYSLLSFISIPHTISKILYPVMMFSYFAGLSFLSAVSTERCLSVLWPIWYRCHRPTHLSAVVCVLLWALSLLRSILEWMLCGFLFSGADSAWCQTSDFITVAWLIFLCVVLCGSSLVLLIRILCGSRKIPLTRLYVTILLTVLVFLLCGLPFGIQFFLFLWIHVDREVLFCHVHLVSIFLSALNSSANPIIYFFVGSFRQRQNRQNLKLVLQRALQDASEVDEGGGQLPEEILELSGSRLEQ
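Material: MrgX1-expressing HEK293 cells / Dosing: compound as first of three additions / Incubation: overnight seeding, then 1 h dark dye loading / Signal: Fluo-4 NW calcium fluorescence / Evaluation: B-scored fluorescence response ratio / Benchmarks: positive and negative control wells on each plate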
MrgX1 antag: blocks BAM8-22 activation of human MrgX1 receptor | 1.3% of 310,000 active | B-score at 10 µM | AID 588676 | Q96LB2 | MRGX1-HEK293 calcium flux, Fluo-4, BAM8-22 antagonism; active compounds read low;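 active = calcium-response B-score plate-corrected more than 3 library SD below zero, starting fluorescence within 5 deviations, no agonist response on first addition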;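 note: peak minus trough fluorescence over baseline after final BAM8-22 challenge near maximal dose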
RGS4 act: potentiators or activators of RGS4 | AID 463111 | HEK293 M3R/inducible RGS4, carbachol calcium flux Fluo4; active compounds read low | B-score at 10 µM | 0.92% of 310,000 active;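 active = B-score of the integrated calcium signal more than 4 SD below the library mean, with starting fluorescence not abnormally high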;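 note: negative B-score means reduced calcium response which marks RGS4 activation or potentiation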
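Material: M3R-expressing HEK293 line, RGS4 induced by doxycycline | Schedule: Overnight RGS4 induction, 30 min dye load 37 °C, 20 min compound RT | Measured by: Fluo4 fluorescence kinetic imaging of calcium | Read-out: Integrated calcium ratio converted to B score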
RGS4 inh: inhibitors of human RGS4 | HEK293 M3R/RGS4 inducible, Fluo-4 calcium flux; active compounds read high; triggered by carbachol at its EC20 | B-score at 10 µM | 0.45% of 310,000 active | AID 463165;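 active = B-score, a plate-corrected calcium signal, over three deviations above library mean, with baseline fluorescence within five deviations of library mean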;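 note: RGS4 expression induced by doxycycline in cells with stable M3 receptor; B-score is computed from the integrated fluorescence ratio over baseline after carbachol; higher B-score means a larger calcium signal and so more RGS4 inhibition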
Target sequence (P49798 whole entry, looked up): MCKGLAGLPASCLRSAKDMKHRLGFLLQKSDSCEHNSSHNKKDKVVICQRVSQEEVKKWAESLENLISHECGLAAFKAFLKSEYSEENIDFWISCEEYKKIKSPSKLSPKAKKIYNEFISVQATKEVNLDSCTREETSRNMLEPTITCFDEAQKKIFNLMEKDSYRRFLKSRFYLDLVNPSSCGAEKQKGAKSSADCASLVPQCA
MrgX1 PAM: allosterically activates human MrgX1 receptor signaling; MrgX1-HEK293, Fluo-4 calcium flux, FDSS; active compounds read high; 0.63% of 310,000 active; B-score at 10 µM; Q96LB2;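 active = plate-corrected calcium response at least 3 library SD above typical, normal starting fluorescence, not activating the receptor alone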;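 note: compound read alongside a low EC10 to EC30 dose of BAM8-22 agonist; peak minus trough fluorescence over baseline measured at the second addition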
RGS4 inh valid: validation of RGS4 inhibitors. HEK293 M3R/RGS4, carbachol calcium Fluo-4 fluorescence; carbachol added at its EC20; 0 = buffer wells, 100 = carbachol control. 65% of 1,700 active. calcium response, % at 10 µM. shares compounds with RGS4 inh;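 active = duplicate-averaged calcium response above the buffer-only control mean plus 5 SD of those controls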;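 note: integrated fluorescence ratio F max minus min over baseline F0; higher response in RGS4-induced cells means RGS4 inhibition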
RGS4 uninduced: counter-screen for RGS4 inhibitors: effect in non-induced cells; HEK293 M3R non-induced, carbachol calcium Fluo-4; submaximal (EC20) carbachol stimulus; buffer wells 0%, carbachol control wells 100%; 20% of 1,900 active; activity (percent), % at 10 µM; shares compounds with RGS4 inh; call rule not given here;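 note: RGS4 induction absent so cells express M3R without RGS4; higher means more calcium signal and flags a non-specific hit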
M3R basal Ca ctr: second RGS4 inhibitor counter-screen in uninduced cells lacking carbachol. HEK293 M3R/RGS4 non-induced, Fluo-4 calcium, no carbachol; normalised: buffer wells 0%, carbachol wells 100%. calcium response (agonist-mode artifact), % at 10 µM. 22% of 1,900 active. shares compounds with RGS4 inh;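 active = duplicate-averaged calcium rise in uninduced cells above buffer wells' mean plus 5 SD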
* marks the source's active call; other numbers are inactive results; i = inactive; . = no result shown. Rows were chosen to be rich in hits. Some 3.5% of all compounds tested hit in one or more screens of this group.

SMILES	MrgX1 agonist	MrgX1 antag	RGS4 act	RGS4 inh	MrgX1 PAM	RGS4 inh valid	RGS4 uninduced	M3R basal Ca ctr
COc1ccc(OC)c(-c2nc(C(=O)NCC3CCCO3)cc3c2[nH]c2ccccc23)c1 (centres undefined)	i	i	i	i	i	.	.	.
O=C1N=C2SCCN2/C1=C\c1ccc(Cl)cc1	i	i	i	25*	i	85%*	i	i
O=C(O)c1cnn(-c2nc(-c3ccc(Cl)cc3)cs2)c1C(F)(F)F	i	i	i	i	i	.	.	.
CC(=O)Nc1nc(-c2ccc3ccccc3c2)cs1	i	i	i	5.1*	i	i	i	i
Cc1cccc(Nc2nc(N)c([N+](=O)[O-])c(NCc3ccco3)n2)c1	i	i	i	i	i	i	i	i
COc1cc(C=C(c2nc3ccccc3s2)c2nc3ccccc3s2)ccc1O	i	i	i	i	i	.	.	.
O=C(OCc1ccc([N+](=O)[O-])cc1)c1ccc2ccccc2n1	i	i	i	i	i	.	.	.
FC(F)(F)c1nc(-c2ccncc2)ncc1-c1nnnn1-c1ccccc1	i	i	i	i	i	.	.	.
O=C(Nc1ccc2c(c1)OCO2)N1CCCc2ccccc21	i	i	i	i	i	.	.	.
O=C1/C(=C/c2ccc([N+](=O)[O-])cc2)C=C(c2ccccc2)N1c1ccc(O)cc1	i	i	i	5.1*	i	9.0%*	i	i
FC(F)Sc1ccc(NC(=S)NC(c2ccccc2)c2ccccc2)cc1	i	i	i	i	i	.	.	.
Cc1cc(-c2nn(C)c(=O)c3ccccc23)ccc1CNC(=O)NC1CCCCC1	i	i	i	i	i	.	.	.
NC1=NC2(CCC(c3ccccc3)CC2)n2c(nc3ccccc32)N1 (centres undefined)	i	i	i	5.2*	i	58%*	i	i
COc1ccc(OC)c(S(=O)(=O)N(C)CC(=O)Nc2ccc3c(c2)OCCO3)c1	i	i	i	i	i	.	.	.
Cc1ccc(C(=O)Nc2ccc3c(c2)OCCO3)cc1	i	i	i	i	i	.	.	.
CN(C)CCCn1c(SCC(=O)Nc2nc(-c3cccc(Br)c3)cs2)nc2ccccc2c1=O	i	i	i	i	i	.	.	.
CCCCn1c(=O)[nH]c(=O)c2c1nc(Cn1ncc(Cl)c(Cl)c1=O)n2CCC	i	i	i	21*	i	34%*	56%*	i
NNc1nc(Nc2ccccc2)nc(N2CCCCC2)n1	i	i	i	i	i	i	i	i
Cc1csc(NC(=O)CCCC(=O)O)c1-c1nc2ccccc2s1	i	i	i	6.2*	i	32%*	48%*	i
CC1=CC(C)(C)N2C(=O)C3(C(C#N)=C(N)Oc4cc(O)ccc43)c3c(C)c(C)cc1c32 (centres undefined)	i	i	i	5.9*	i	29%*	i	i
Cc1cc2sc3ccccc3c(=O)c2c(C)c1O	i	i	i	i	i	.	.	.
O=[N+]([O-])c1ccc(/C=N/Nc2nc(N3CCCCC3)nc(N3CCCCC3)n2)cc1	i	i	i	i	i	.	.	.
COc1ccc(-c2csc(NC(C)c3nc4cc(Cl)c(N5CCCCC5)cc4n3CCCO)n2)cc1 (centres undefined)	i	i	i	i	i	.	.	.
CCCOc1ccc2c(c1)C(=NN=C(N)N)c1cc(OCCC)ccc1-2	i	i	i	4.7*	i	8.0%*	i	i
Cc1ccc(S(=O)(=O)N2CCCOC2CNC(=O)C(=O)NC2CCCC2)cc1 (centres undefined)	i	i	i	i	i	i	i	i
SMILES	MrgX1 agonist	MrgX1 antag	RGS4 act	RGS4 inh	MrgX1 PAM	RGS4 inh valid	RGS4 uninduced	M3R basal Ca ctr
Cc1ccc(N/C=C(\C#N)c2ccc(OCCCF)cc2)cc1	i	i	i	i	i	.	.	.
COc1ccc(C(=O)CCC(=O)NCCc2ccccc2F)cc1	i	i	i	i	i	.	.	.
O=C(/C=C/c1cccc(Cl)c1)Nc1ncccn1	i	i	i	i	i	.	.	.
CCOC(=O)c1ccc(CNC(=O)Cn2nnc(-c3ccccc3)n2)o1	i	i	i	i	i	.	.	.
N#C/C(=C(/O)C(Cl)c1ccccc1)c1nc2ccccc2s1 (centres undefined)	i	i	i	5.1*	i	6.5%*	i	i
Cc1ccc(OCC(=O)NCCNC(=O)c2ccc(C)nc2)cc1	i	i	i	i	i	.	.	.
COc1ccc(CN2CC34C=CC(O3)C(C(=O)O)C4C2=O)cc1 (centres undefined)	i	i	i	i	i	.	.	.
Nc1c(C(=O)c2ccccc2)sc2c1c(=O)[nH]c(=O)n2-c1ccccc1	i	i	i	i	i	.	38%*	i
Cc1cc(N=Nc2ccccc2)c(NCC(O)C(O)C(O)CO)cc1C (centres undefined)	i	i	i	9.6*	i	36%*	38%*	i
O=C(Nc1ccc(Cl)cn1)c1ccc2[nH]c(=O)c(=O)[nH]c2c1	i	i	i	i	i	.	.	.
COC(=O)c1c(NC(=O)CC2SC(N)=NC2=O)sc2c1CCC(C(C)(C)C)C2 (centres undefined)	i	i	i	12*	i	43%*	i	i
CCCNC(=O)CSc1nccn1Cc1ccc(OC)cc1	i	i	i	i	i	.	.	.
Cc1cc(O)c(C(=O)/C=C/c2cccc([N+](=O)[O-])c2)c(=O)o1	i	i	i	4.7*	i	30%*	i	i
CCOc1cc(/C=C2/C(=O)NN(c3cccc(Cl)c3)C2=O)ccc1O	i	i	i	5.7*	i	5.0%*	i	20%*
O=c1c(Cl)c(Cl)cnn1Cc1nnc(-c2ccccc2Br)o1	.	.	i	72*	.	142%*	42%*	i
Cc1sc2ncnc(N/N=C/c3ccc(O)cc3)c2c1C	i	i	i	i	i	.	.	.
Cc1ccc2c(c1)c1c(n2C)-c2[nH]ncc2CC1	i	i	i	5.5*	i	18%*	i	i
CCOc1cc(/C=C2\C(=N)N3N=C(CC)SC3=NC2=O)ccc1OCCOc1ccc(NC(C)=O)cc1	i	i	i	i	i	.	.	.

Compound activity: PubChem, Johns Hopkins Ion Channel Center
